The results in this text go back to ChEMBL document CHEMBL1122708, “Preparation and antibacterial activities of new 1,2,3-diazaborine derivatives and analogues” (1984).

The structures appear in SMILES notation. ≈ marks a conversion by molar mass, not a printed value. Where only a bound is given, the exact number is not on record here.

One assay deals with Proteus mirabilis. Put plainly: Minimum inhibitory concentration against Proteus mirabilis delta 89. The assay is classed as functional.
Assay [1] deals with Neisseria gonorrhoeae. Nature of the assay: Minimum inhibitory concentration of compound against Neisseria gonorrhoeae AS 7720. The assay is classed as functional. The procedure, abridged: (§1)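 Agar dilution on Kellogg agar, 10⁶ colony forming units, incubated 20 h at 36 °C in 5% CO₂; MIC is the lowest concentration giving no visible growth.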
In assay [2] the test system is Escherichia coli. Put plainly: Antibacterial activity againist Escherichia coli 120 infected NMRI mice after peroral administration. The assay is classed as functional. To be noted: po. In a few lines: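 ED50 in NMRI mice infected intraperitoneally with E. coli 120; compound given orally immediately and 5 h after infection.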
Assay [3] relates to Neisseria gonorrhoeae. Nature of the assay: Minimum inhibitory concentration of compound against Neisseria gonorrhoeae W2. The assay is classed as functional. The procedure, abridged: as §1
A further assay has as its system Klebsiella aerogenes. Nature of the assay: Minimum inhibitory concentration of compound against Enterobacter aerogenes delta 220. The assay is classed as functional.
The test system of another assay is Salmonella typhimurium. Put plainly: Minimum inhibitory concentration of compound against Salmonella Typhimurium delta 119. The assay is classed as functional, Salmonella enterica subsp. enterica serovar Typhimurium. The following applies: Salmonella enterica.
For assay [4], the system named is Escherichia coli. Put plainly: Minimum inhibitory concentration of compound against Escherichia coli delta 120. The assay is classed as functional.
The next assay concerns Klebsiella pneumoniae. Put plainly: Minimum inhibitory concentration of compound against Klebsiella pneumoniae delta 217. The assay is classed as functional.

`Cc1cc2c(s1)C=NN(S(=O)(=O)c1ccccc1C)B2O`: the MIC against Proteus mirabilis was found to be 1.56 µg/mL (≈ 4.87 µM); in the assay with Neisseria gonorrhoeae [1], 0.5 µg/mL (≈ 1.56 µM); with Neisseria gonorrhoeae [3], 0.5 µg/mL (≈ 1.56 µM); against Klebsiella aerogenes, 50 µg/mL (≈ 156 µM); against Salmonella typhimurium it was 6.25 µg/mL (≈ 19.5 µM); against Escherichia coli [4], 25 µg/mL (≈ 78.1 µM). The lowest concentration to inhibit growth in the assay with Klebsiella pneumoniae (MIC) was 0.78 µg/mL (≈ 2.44 µM). For the same compound, it took a dose of 50 mg/kg to reach the 50% effect level in the assay with Escherichia coli [2] (ED50).
With `Cc1ccc(S(=O)(=O)N2N=Cc3ccccc3B2O)cc1`, the MIC against Proteus mirabilis is 12.5 µg/mL (≈ 41.6 µM); against Neisseria gonorrhoeae [1] it was 2 µg/mL (≈ 6.66 µM); against Neisseria gonorrhoeae [3], 8 µg/mL (≈ 26.7 µM); against Klebsiella aerogenes, > 50 µg/mL; against Salmonella typhimurium, 6.25 µg/mL (≈ 20.8 µM); against Escherichia coli [4] it was 25 µg/mL (≈ 83.3 µM). The compound further came in with an MIC against Klebsiella pneumoniae of 3.12 µg/mL (≈ 10.4 µM). For the same compound, in the assay on Escherichia coli [2], the ED50 was ~25 mg/kg.
Turning to `Cc1ccc(S(=O)(=O)N2N=Cc3cc(Cl)c(Cl)cc3B2O)cc1`, the ED50 in the assay with Escherichia coli [2] was > 100 mg/kg. The MIC against Salmonella typhimurium and against Escherichia coli [4] was > 50 µg/mL each time.
As for `Cc1ccc(S(=O)(=O)N2N=Cc3ccc(O)cc3B2O)cc1`, the ED50 with Escherichia coli [2] was ~300 mg/kg. For the same compound, the MIC against Salmonella typhimurium and against Escherichia coli [4] was > 50 µg/mL throughout.
`Cc1ccc(S(=O)(=O)N2N=Cc3ccc(C(=O)O)cc3B2O)cc1`: the minimum inhibitory concentration (MIC) in the assay on Salmonella typhimurium and in the assay on Escherichia coli [4] was > 50 µg/mL each time.
Consider `Cc1ccc(S(=O)(=O)N2N=Cc3ccc(F)cc3B2O)cc1`, for which the ED50 in the assay with Escherichia coli [2] was ~250 mg/kg. The MIC in the assay on Salmonella typhimurium and with Escherichia coli [4] was > 50 µg/mL in each case.
`Cc1ccc(S(=O)(=O)N2N=Cc3ccc(N(C)C)cc3B2O)cc1` came in with an ED50 with Escherichia coli [2] of 100 mg/kg. Further, the MIC against Salmonella typhimurium and in the assay with Escherichia coli [4] was > 50 µg/mL throughout.
For the compound `CS(=O)(=O)N1N=Cc2ccccc2B1O`, the MIC against Salmonella typhimurium and against Escherichia coli [4] was > 50 µg/mL in each case.
Take `Cc1ccc(S(=O)(=O)N2N=C(c3ccccc3)c3ccccc3B2O)cc1`: in the assay on Escherichia coli [2], the ED50 is > 300 mg/kg. For the same compound, the MIC in the assay on Salmonella typhimurium and in the assay with Escherichia coli [4] was > 50 µg/mL each time.
Turning to `CC(=O)Nc1ccc2c(c1)B(O)N(S(=O)(=O)c1ccc(C)cc1)N=C2`, the ED50 with Escherichia coli [2] is > 300 mg/kg. Further, the MIC against Salmonella typhimurium and with Escherichia coli [4] was > 50 µg/mL throughout.
Consider `Cc1cc(C)c(S(=O)(=O)N2N=Cc3c(F)cccc3B2O)c(C)c1`, for which the MIC in the assay with Proteus mirabilis was 10 µg/mL (≈ 28.9 µM); in the assay with Klebsiella aerogenes, > 50 µg/mL; against Salmonella typhimurium, > 50 µg/mL; with Escherichia coli [4], > 50 µg/mL; in the assay on Klebsiella pneumoniae it was 50 µg/mL (≈ 144 µM). Also, the ED50 in the assay with Escherichia coli [2] is > 100 mg/kg.
For `Cc1ccc(S(=O)(=O)N2N=Cc3cc(N)ccc3B2O)cc1`, the MIC with Proteus mirabilis was 50 µg/mL (≈ 159 µM); with Klebsiella aerogenes, > 50 µg/mL; against Salmonella typhimurium, > 50 µg/mL; in the assay on Escherichia coli [4] it was > 50 µg/mL; against Klebsiella pneumoniae it was 50 µg/mL (≈ 159 µM). The ED50 with Escherichia coli [2] was > 300 mg/kg.
With `O=[N+]([O-])c1ccc(S(=O)(=O)N2N=Cc3c(F)cccc3B2O)cc1`, in the assay with Escherichia coli [2], the ED50 was ~100 mg/kg. Further, the figures for the MIC against Salmonella typhimurium and against Escherichia coli [4] were 50 µg/mL (≈ 143 µM) and > 50 µg/mL, respectively.
Consider `CCS(=O)(=O)N1N=Cc2sc(Br)cc2B1O`, for which the MIC is 6.25 µg/mL (≈ 19.3 µM) in the assay on Proteus mirabilis; 2 µg/mL (≈ 6.19 µM) with Neisseria gonorrhoeae [1]; 2 µg/mL (≈ 6.19 µM) in the assay on Neisseria gonorrhoeae [3]; 12.5 µg/mL (≈ 38.7 µM) in the assay on Klebsiella aerogenes; 3.12 µg/mL (≈ 9.66 µM) against Salmonella typhimurium; 12.5 µg/mL (≈ 38.7 µM) in the assay on Escherichia coli [4]. Also, inhibition of growth against Klebsiella pneumoniae (MIC) required 3.12 µg/mL (≈ 9.66 µM).
In the case of `CC1=NN(S(=O)(=O)c2ccc(C)cc2)B(O)c2ccccc21`, in the assay with Escherichia coli [2], the ED50 is ~100 mg/kg. Besides, the MIC with Salmonella typhimurium and against Escherichia coli [4] was > 50 µg/mL throughout.
In the case of `Cc1ccc(S(=O)(=O)N2N=Cc3c(ccn3C)B2O)cc1`, the ED50 with Escherichia coli [2] is > 300 mg/kg. The MIC with Salmonella typhimurium and with Escherichia coli [4] was > 50 µg/mL throughout.
On to `Cc1ccc(S(=O)(=O)N2N=Cc3c(ccn3Cc3ccccc3)B2O)cc1`, for which the MIC was 50 µg/mL (≈ 132 µM) against Proteus mirabilis; > 50 µg/mL with Klebsiella aerogenes; > 50 µg/mL against Salmonella typhimurium; > 50 µg/mL against Escherichia coli [4]; 50 µg/mL (≈ 132 µM) in the assay with Klebsiella pneumoniae. Moreover, in the assay with Escherichia coli [2], the ED50 was > 600 mg/kg.
For the compound `Cc1ccc(S(=O)(=O)N2N=Cc3scc(Br)c3B2O)cc1`, the MIC was 50 µg/mL (≈ 130 µM) in the assay with Proteus mirabilis; > 50 µg/mL in the assay on Klebsiella aerogenes; > 50 µg/mL in the assay with Salmonella typhimurium; > 50 µg/mL in the assay with Escherichia coli [4]; > 50 µg/mL against Klebsiella pneumoniae. The ED50 in the assay on Escherichia coli [2] is > 300 mg/kg.
For `Cc1ccc(S(=O)(=O)N2N=Cc3c(Cl)cc(N(C)C)cc3B2O)cc1`, in the assay on Escherichia coli [2], the ED50 is > 300 mg/kg. Further, the MIC in the assay on Salmonella typhimurium and against Escherichia coli [4] was > 50 µg/mL in each case.

The MIC is the least concentration at which growth counts as inhibited. The term ED50 denotes the midpoint of the dose-response relation. Low values mean an effect at a small dose, high ones a need for a large dose.
